Bounds are passed on as bounds.

Data set [1] relates to A549. Nature of the data set: Growth inhibition of human A549 cells by MTT assay. The class given is functional, cell-based. In outline:
(§1)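 In vitro MTT colorimetric read-out of growth inhibition. Each compound was run across a six-line human cancer panel chosen for differing resistance to pro-apoptotic stimuli. IC50 was taken as the growth inhibitory concentration. No reference drug was included.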
For orientation: Tetrazolium assays rely on reduction of a dye to a coloured formazan, in cell work by metabolically active cells.

Data set [2] can be described thus: Growth inhibition of human Hs683 cells by MTT assay. It counts as functional, cell-based. The conditions noted are these: Hs 683. In outline: as §1
The test system of data set [3] is LoVo. Nature of the data set: Growth inhibition of human LoVo cells by MTT assay. It counts as functional, cell-based. An outline of the steps: as §1
Data set [4] deals with PC-3. Nature of the data set: Growth inhibition of human PC3 cells by MTT assay. The class given is functional, cell-based. An outline of the steps: as §1
Data set [5] deals with SK-MEL-28. Nature of the data set: Growth inhibition of human SK-MEL-28 cells by MTT assay. The class given is functional, cell-based. In outline:
as §1

Data set [6] in a line: Growth inhibition of human U373 cells by MTT assay. It counts as functional, cell-based, U-373MG ATCC. As to conditions: U373 MG. In outline: as §1
Data set [7] can be described thus: Chemical stability of the compound in cell culture medium assessed as compound recovery after 72 hrs. The class given is physicochemical. As to conditions: read-out: Drug recovery.
Data set [8] deals with LNCaP. In words: Growth inhibition of human LNCAP cells. The class given is functional. The conditions noted are these: read-out: ED50 (the source's name).
In data set [9] the test system is Col2. In words: Growth inhibition of human Col2 cells. The class given is functional. The conditions noted are these: read-out: ED50 (the source's name).
Data set [10] deals with Lu1. Nature of the data set: Growth inhibition of human Lu1 cells. The conditions noted are these: read-out: ED50 (the source's name). It counts as functional.
Data set [11] can be described thus: Growth inhibition of hTERT expressing human RPE1 cells. The class given is functional, TERT-RPE1. As to conditions: RPE-1, read-out: ED50 (the source's name).
The subject of data set [12] is KB. In words: Growth inhibition of human KB cells. It counts as functional. As to conditions: read-out: ED50 (the source's name).

A word on the IC50: it is the concentration that gives 50% inhibition. Turning to `CCCOC1=C(CC=C(C)C)C(=O)c2ccccc2C1=O`, the IC50 in data set [1], in data set [2], in data set [3], in data set [4], in [5] and in data set [6] was over 100 µM each time.
On to `O=C1C(O)=C(/C=C/c2ccccc2)C(=O)c2ccccc21`, for which the IC50 in [1] is over 100 µM; in [2], 42 µM; in [3], 82 µM; in data set [4] it was over 100 µM; in [5], over 100 µM; in data set [6], over 100 µM.
Take `O=C1C(O)=C(Cc2ccccc2)C(=O)c2ccccc21`: the IC50 was over 100 µM in [1]; over 100 µM in data set [2]; 42 µM in data set [3]; 91 µM in data set [4]; over 100 µM in data set [5]; over 100 µM in data set [6].
With `CC(=O)OC1=C(CC=C(C)C)C(=O)c2ccccc2C1=O`, the IC50 in data set [1] turned out to be 5 µM; in [2], 31 µM; in data set [3], 8 µM; in [4] it was 4 µM; in data set [5], 13 µM; in [6], 30 µM. In addition, the remaining at 72 h in [7] is over 95%.
Consider `CCCCCCCCCCCCCC(=O)OC1=C(CC=C(C)C)C(=O)c2ccccc2C1=O`, for which the IC50 in [1] is 49 µM; in [2], 89 µM; in data set [3] it was 50 µM; in data set [4], 43 µM; in data set [5], 50 µM; in data set [6], over 100 µM. For the same molecule, the remaining at 72 h in data set [7] is over 95%.
On to `O=C1C=C(O)C(=O)c2ccccc21` [LAWSONE], for which the IC50 in data set [1] is 58 µM; in data set [2] it was 31 µM; in data set [3] it was over 100 µM; in [4] it was over 100 µM; in [5], over 100 µM; in data set [6], over 100 µM.
As to `CC(C)=CCC/C(C)=C/CC1=C(O)C(=O)c2ccccc2C1=O`, the IC50 was found to be 12 µM in data set [1]; 11 µM in data set [2]; 7 µM in data set [3]; 12 µM in data set [4]; 28 µM in [5]; 48 µM in data set [6].
Turning to `C=CCOC1=C(CC=C(C)C)C(=O)c2ccccc2C1=O`, the IC50 in data set [1] came out at 26 µM; in data set [2] it was 28 µM; in [3] it was 22 µM; in [4], 28 µM; in data set [5] it was 23 µM; in [6], 75 µM.
Consider `CC(C)=CCC1=C(O)C(=O)c2ccccc2C1=O` [LAPACHOL], for which the IC50 in data set [1] was 8 µM; in data set [2] it was 11 µM; in data set [3], 9 µM; in [4] it was 4 µM; in [5], 8 µM; in data set [6], 8 µM.
In the case of `CC(C)=CCC1=C(Cl)C(=O)c2ccccc2C1=O`, the EC50 in [8], in data set [9], in data set [10], in data set [11] and in data set [12] was 12.2 µM each time. Moreover, the half-maximal inhibitory concentration (IC50) in [1] worked out at 34 µM; in data set [2], 33 µM; in data set [3], 25 µM; in data set [4], 27 µM; in [5], 31 µM; in [6], 26 µM.
Consider `CCCCCCCCCCCCCCCCCC(=O)OC1=C(CC=C(C)C)C(=O)c2ccccc2C1=O`, for which the IC50 in data set [1], in data set [2], in data set [3], in [4], in data set [5] and in data set [6] was over 100 µM in each case. In addition, the remaining at 72 h in data set [7] was over 95%.
`COC1=C(CC=C(C)C)C(=O)c2ccccc2C1=O`: the IC50 in data set [1] is 36 µM; in data set [2], 36 µM; in data set [3] it was 57 µM; in data set [4] it was 42 µM; in data set [5], 27 µM; in [6] it was 78 µM.
As to `CCCCCCCCCCCC(=O)OC1=C(CC=C(C)C)C(=O)c2ccccc2C1=O`, the IC50 is 35 µM in data set [1]; 18 µM in [2]; 27 µM in [3]; 27 µM in data set [4]; 18 µM in data set [5]; 31 µM in data set [6]. In addition, the remaining at 72 h in data set [7] was over 95%.
In the case of `CCCCCCCC/C=C\CCCCCCCC(=O)OC1=C(CC=C(C)C)C(=O)c2ccccc2C1=O`, the concentration for half-maximal inhibition (IC50) in data set [1] was determined as 59 µM; in data set [2], 85 µM; in data set [3], 57 µM; in [4], 65 µM; in [5], 73 µM; in data set [6], 84 µM. In addition, the remaining at 72 h in data set [7] was over 95%.
With `CCOC1=C(CC=C(C)C)C(=O)c2ccccc2C1=O`, the IC50 in data set [1], in data set [2], in data set [3], in data set [4], in data set [5] and in [6] was over 100 µM each time.
Consider `CCCCCCCCCCCCCCCC(=O)OC1=C(CC=C(C)C)C(=O)c2ccccc2C1=O`, for which the concentration for half-maximal inhibition (IC50) in data set [1] is 38 µM; in data set [2], 48 µM; in data set [3] it was 29 µM; in data set [4] it was 35 µM; in data set [5], 33 µM; in data set [6], 54 µM. The remaining at 72 h in data set [7] was over 95%.
For the molecule `CC(C)=CCOC1=C(CC=C(C)C)C(=O)c2ccccc2C1=O`, the IC50 is 33 µM in data set [1]; 41 µM in data set [2]; 32 µM in [3]; 38 µM in data set [4]; 29 µM in data set [5]; over 100 µM in data set [6].

Values taken from ChEMBL document CHEMBL3102839, “Growth inhibitory activity for cancer cell lines of lapachol and its natural and semi-synthetic derivatives” (Bioorg Med Chem Lett, 2014).
